Compounds with a hit are over-represented: about 2.6% of the library has one in this group of screens.
BB579 growth dn: reduces growth of yeast BB579 in restrictive medium; S. cerevisiae BB579 growth, OD615, 48 h; inhibition, % at 10 µM; 140,000 compounds, 0.51% hits;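 active means inhibition above a set limit, 3 SD over the mean compound inhibition, cut at about 44% in these data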
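Test system: Saccharomyces cerevisiae DeaD strain BB579, replicative lifespan model yeast | Buffer or medium: Restrictive CSMM-D medium | Doses: One dose, 10 µM compound with 0.25% DMSO | Incubation: 48 h exposure, 30 °C | Detection: Culture absorbance at 615 nm | Control set: Amphotericin B at 10 µg/mL as positive control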
RAM inhibit: blocks the yeast RAM network; S. cerevisiae dse1pr::URA3 reporter, 5-FOA growth OD615, 2 d; analog-sensitive cbk1-as2 kinase mutant strain; inhibition, % at 50 µM; 190,000 compounds, 1.8% hits;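 active means inhibition above a set limit, 3 SD over mean compound inhibition, cut at about 8.4% in these data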;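 further: 0% = DMSO-only wells with no growth and 100% = 10 µM 1-NA-PP1 full growth; inhibition rescues growth on 5-FOA so higher OD means more RAM inhibition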
Yeast lifespan up: yeast lifespan extension; 130,000 compounds, 0.68% hits; inhibition of the nicotinamide effect, % at 10 µM; S. cerevisiae growth with nicotinamide, OD615; deaD strain in restrictive glucose medium; AID 775;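 active means inhibition above a set limit, placed 3 SD over the median of all compounds, cut at about 26% in these data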;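 further: 0% = nicotinamide-treated wells and 100% = cells grown without nicotinamide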
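assay system = DeaD-strain S. cerevisiae | measured by = absorbance at 615 nm | probe or stimulus = nicotinamide 1.5 mM | buffer or medium = CSMM-D glucose medium, restrictive | times = 48 h at 30 °C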
RAM 5-FOA: RAM network inhibitors in efflux-deficient yeast | max inhibition, % | shares compounds with RAM inhibit | AID 1305 | 1,200 tested, under 10 active | S. cerevisiae efflux-deficient reporter strain, 5-FOA growth OD615, 2 days; call rule not given here;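 further: plate controls were vehicle for no effect and reference inhibitor for full effect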
* hit, by the source's call; nt = no result shown.

SMILES	BB579 growth dn	RAM inhibit	Yeast lifespan up	RAM 5-FOA
Cc1ccc2cc(C=O)c(Cl)nc2c1	nt	0	nt	nt
CC(C)OC(=O)CC(=O)CSc1nc2c(cc1C#N)CCC2	-28	1	-20	nt
CCCN(CCC)c1nc2ccccc2nc1C(C#N)C(=O)OC(C)COC (stereo not drawn)	-19	13*	14	2
CC1CCCN(C(=S)NC2CCCC2)C1 (stereo not drawn)	nt	0	nt	nt
CCOc1[nH]n(-c2ccc(Cl)cc2)c(=O)c1C=Nc1ccc(Cl)cc1	-49	5	-18	nt
CCOC(=O)CSc1nc(-c2ccccc2)nc2ccc(F)cc12	-44	13*	6	3
O=C(c1ccccc1)n1ccc(-c2cnc(-c3ccccc3)s2)n1	-15	7	-1	nt
CN(C)c1cc[n+](CC(=O)c2ccc(-c3ccccc3)cc2)cc1	nt	3	nt	nt
CCOC(=O)c1ccccc1NC(=O)c1c(O)c2ccccc2n(CC)c1=O	-63	11*	5	2
COc1cc(C2C(C(=O)c3ccco3)=C(O)C(=O)N2CCc2ccccc2)ccc1O (stereo not drawn)	-19	3	1	nt
Cc1cccc(C)c1NC(=O)CN1C(=O)NC(C)(CCc2ccccc2)C1=O (stereo not drawn)	nt	1	nt	nt
CCN(CC)CCC(C)OC(c1ccccc1)c1ccccc1 (stereo not drawn)	nt	-1	nt	nt
COc1cc(CNn2cn[nH]c2=S)cc(Cl)c1OCc1ccc(F)cc1	4	-2	-8	nt
O=c1[nH]c(CN2CCN(S(=O)(=O)c3ccccc3C(F)(F)F)CC2)nc2sc3c(c12)CCCC3	-20	3	-3	nt
O=c1[nH]c2c(c(=O)[nH]1)CCC2	nt	-1	nt	nt
Cc1noc(C)c1COc1cccc(C(=O)Nc2ccc(OCc3ccccc3)cc2)c1	-36	12*	-11	7
O=C(Nc1cccnc1Cl)c1ccc2c(Cl)c3c(nc2c1)CCC3	nt	12*	nt	4
CC(=O)Nc1ccc(S(=O)(=O)NCC2CCC(C(=O)NC(C)c3ccc4c(c3)OCCO4)CC2)cc1 (stereo not drawn)	nt	2	nt	nt
CCOc1ccc(NS(=O)(=O)c2ccc(NC(=S)NC(=O)CC(C)C)cc2)cc1	-4	12*	-7	2
COc1ccnc(Oc2ccccc2)c1C(=O)N/C=N/OCc1ccccc1F	nt	1	nt	nt
O=C(O)COc1ccc(/C=N/n2c(COc3ccccc3)nc3ccccc3c2=O)cc1	5	13*	1	3
CCCC1S/C(=N/N=C/c2ccc(OC)cc2)N(Cc2ccc(OC)cc2)C1=O (stereo not drawn)	-33	13*	-4	7
Cc1cccc(C(=O)NCc2nnc3c4ccccc4c(-c4ccccc4)nn23)c1	-27	12*	1	4
O=C(/C=C/c1ccc(OCc2ccccc2)c(OCc2ccccc2)c1)c1cccnc1	-20	14*	5	6
CCOC(=O)Cc1csc(NC(=O)NC2(C(F)(F)F)Oc3ccc(Cl)cc3O2)n1 (stereo not drawn)	-81	3	0	nt
SMILES	BB579 growth dn	RAM inhibit	Yeast lifespan up	RAM 5-FOA
O=C(NCc1ccccc1)NCC12CC3CC(CC(C3)C1)C2	nt	0	nt	nt
CC(C)(C)OC(=O)CN1C(=O)C(Sc2n[nH]c(-c3ccccc3)n2)CCc2ccccc21 (stereo not drawn)	-28	0	-11	nt
O=C(O)c1cc(N2N=C(C(F)(F)F)/C(=C/C=C/c3ccco3)C2=O)ccc1Cl	nt	14*	nt	6
Cc1cc(Oc2nc3c(C)cccn3c(=O)c2/C=C(\C#N)S(=O)(=O)c2ccc(Cl)cc2)ccc1Cl	-14	6	-1	nt
CC(=O)c1sc(N/N=C\c2ccccc2O)nc1C	nt	3	nt	nt
COc1ccccc1/C=C/C(=O)OCC(=O)Nc1ccccc1Sc1ccccc1	-31	15*	-1	3
O=S(=O)(Nc1ccc(-c2csc(-c3ccccc3)n2)cc1)c1ccccc1	-47	13*	9	1
Cc1cccc(CSc2nc3sc(C)c(C)c3c(=O)n2Cc2ccco2)c1	-17	22*	4	5
Cc1cc(C)c[n+](CC(=O)c2cc3ccccc3oc2=O)c1	-36	1	5	nt
COc1ccccc1CNC(=O)C1CC(c2ccccc2[N+](=O)[O-])=NO1 (stereo not drawn)	-20	1	-18	nt
CSc1nc2ccsc2c(=O)n1-c1ccccc1	nt	4	nt	nt
Cc1cc(/C=C(\C#N)C(=O)OCC(=O)NC(=O)NC(C)(C)C)c(C)n1CCC(C)C	-47	-1	-6	nt
Cc1ccccc1N(CC(=O)Nc1ccc(S(=O)(=O)N2CCOCC2)cc1)S(C)(=O)=O	nt	0	nt	nt
CCOC(=O)CSc1nc2ccccc2c(=O)n1CC	-15	0	-4	nt
O=C(/C=C/c1ccc2c(c1)OCCCO2)c1ccc2ccccc2c1O	-30	12*	0	6
COc1ccc(CN2C(=O)C(=O)N(CC(N)=O)C2=O)cc1	nt	1	nt	nt
CCc1ccc(N/C(SCc2cccc(F)c2)=C(/C#N)C(=O)NCc2ccco2)cc1	-20	16*	7	5
N#CCc1ccc(NS(=O)(=O)c2ccc(C3CCCCC3)cc2)cc1	-45	11*	0	3
Cc1cccc(N=Cc2c(O)cc(C)oc2=O)c1	nt	0	nt	nt
COc1cc([N+](=O)[O-])ccc1NC(=O)COC(=O)C=C(C)C	nt	3	nt	nt
Cc1ccc(Cl)cc1NC(=S)N1CCC(c2ccccc2)C1 (stereo not drawn)	nt	4	nt	nt
Cc1ccc(/C=C2\C(=O)ON=C2c2ccccc2)o1	nt	1	nt	nt
CCc1ccc(N(CC)C(=O)c2ccc3c(Cl)c4c(nc3c2)CCC4)cc1	-16	3	15	nt
O=C(CCN1CCCCCC1)Nc1ccc(F)c(F)c1	-37	1	-4	nt
COc1ccccc1Nc1nc2c(C)cccc2cc1C#N	-60	13*	2	4
SMILES	BB579 growth dn	RAM inhibit	Yeast lifespan up	RAM 5-FOA
CCOc1ccc(-n2c(C)nc(O)c2N=Nc2ccccc2)cc1	nt	14*	nt	4
COc1ccc(-c2cc(C(F)(F)F)nc(N3CCN(C)CC3)n2)cc1	-47	1	-15	nt
O=C(Nc1cc(Cl)ccc1Oc1ccccc1)c1ccccc1F	-21	1	-5	nt
Cc1cc(NC(=O)CSc2nnc(-c3c[nH]c4ccccc34)n2C)no1	nt	1	nt	nt
CCCCN(CCCC)C(=O)c1nsnc1-c1ccccc1O	-13	0	0	nt
Cc1ccccc1OCC(=O)OCC(=O)c1ccc(OC(=O)c2ccccc2)cc1	-30	14*	3	3
CC(C)=CCC/C(C)=C/Cc1c(O)ccc(C(=O)/C=C/c2ccc(O)cc2)c1O	-44	15*	-5	5
CC(OC(=O)c1ccccc1NS(=O)(=O)c1cccc(C(F)(F)F)c1)C(=O)N(C)Cc1ccccc1 (stereo not drawn)	-21	13*	8	2
COc1ccc(C(=O)NCC(=O)OCc2cccc(Br)c2)cc1	-33	13*	-15	3
CCN(C(=O)COC(=O)c1ccc(Br)o1)C1CCCCC1	nt	0	nt	nt
Cc1ccc2c(c1)/C(=C/c1ccco1)C(=O)N2	nt	0	nt	nt
CC1CC(C)(C)NC(=S)N1CCC(=O)NCc1ccc(Cl)cc1 (stereo not drawn)	nt	0	nt	nt
COc1ccc(C(=O)O/N=C/c2c(C(F)(F)F)nn(C)c2SCc2ccccc2Cl)cc1	-63	12*	6	4
Cc1ccc(-c2nnnn2C2C/C(=N\NC(N)=S)C3OCC2O3)cc1 (stereo not drawn)	nt	1	nt	nt
CCC(CC)C(=O)Nc1cccc(SC)c1	nt	-1	nt	nt

High-throughput results from PubChem.
